The target in assay [1] is Acetylcholinesterase (Homo sapiens) (UniProt P22303).
A further assay has as its system Cryptococcus neoformans. Kind of assay: Antifungal activity against Cryptococcus neoformans by broth dilution method. The class given is functional. The method in brief:
(§1)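 Antifungal MIC determined by broth dilution, reported in µg/mL. Amphotericin B served as the positive control.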
On the technique in general: Broth dilution looks for growth in wells or tubes with falling amounts of substance.

The test system of a further assay is Candida albicans. In words: Antifungal activity against Candida albicans by broth dilution method. The class given is functional. The method in brief:
as §1

Another assay deals with Escherichia coli. In words: Antibacterial activity against Escherichia coli by broth dilution method. The format is functional. The method in brief:
(§2)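 Broth dilution MIC determination against the bacterium, reported in µg/mL. Gentamicin served as the positive control.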

The subject of assay [2] is Staphylococcus aureus. Kind of assay: Antibacterial activity against methicillin-resistant Staphylococcus aureus by broth dilution method. The format is functional. An outline of the steps: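 Broth dilution giving an MIC in µg/mL, with gentamicin as the antibacterial positive control. The same series covered E. coli, K. pneumoniae, S. aureus, S. pyogenes and two fungi.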

Assay [3] has as its system Staphylococcus aureus. In words: Antibacterial activity against Staphylococcus aureus by broth dilution method. The class given is functional. An outline of the steps: as §2
In another assay the test system is Klebsiella pneumoniae. In words: Antibacterial activity against Klebsiella pneumoniae by broth dilution method. The class given is functional. An outline of the steps:
as §2

For another assay, the system named is Streptococcus pyogenes. In words: Antibacterial activity against Streptococcus pyogenes by broth dilution method. The class given is functional. The method in brief: as §2

In brackets after ≈: the same amount, converted by molar mass.

Sequence of Acetylcholinesterase (Homo sapiens) (P22303 whole entry): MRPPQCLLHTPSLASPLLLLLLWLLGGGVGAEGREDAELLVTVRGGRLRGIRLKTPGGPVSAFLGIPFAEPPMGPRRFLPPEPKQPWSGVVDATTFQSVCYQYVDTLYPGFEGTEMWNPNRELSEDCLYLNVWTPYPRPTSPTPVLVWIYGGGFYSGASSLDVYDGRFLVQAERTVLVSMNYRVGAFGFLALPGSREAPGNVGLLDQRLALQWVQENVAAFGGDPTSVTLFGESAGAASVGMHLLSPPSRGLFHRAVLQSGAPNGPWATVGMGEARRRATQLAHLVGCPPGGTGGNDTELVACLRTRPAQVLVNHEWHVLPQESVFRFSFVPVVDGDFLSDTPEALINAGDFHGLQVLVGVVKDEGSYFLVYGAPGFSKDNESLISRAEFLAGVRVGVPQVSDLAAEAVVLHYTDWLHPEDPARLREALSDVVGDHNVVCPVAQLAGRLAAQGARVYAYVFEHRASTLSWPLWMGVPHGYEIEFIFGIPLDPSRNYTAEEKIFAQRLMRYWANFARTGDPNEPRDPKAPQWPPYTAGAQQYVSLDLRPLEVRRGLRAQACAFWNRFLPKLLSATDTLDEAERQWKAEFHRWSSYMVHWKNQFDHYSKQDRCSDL

As to `CC/C=C/[C@@]12[C@@H]3C[C@H]4[C@H]5[C@H](C)/C(=C6/OC(=O)C(C)=C6OC)O[C@]5(O3)[C@@H]1CCN42`, the MIC in assay [1] came out at 5 ng.

Turning to `CCCC[C@@]12C3CCN1[C@H]1C[C@H]2O[C@@]32O/C(=C3\OC(=O)C(C)=C3OC)[C@@H](C)[C@H]12`, the MIC in assay [1] is 10 ng.

In the case of `CC[C@H](O)C[C@@]12[C@@H]3C[C@H]4[C@H]5[C@H](C)/C(=C6/OC(=O)C(C)=C6OC)O[C@]5(O3)[C@@H]1CCN42`, the MIC in assay [1] turned out to be 10 ng.

For `CC[C@H](O)C[C@@]12[C@@H]3C[C@H]4[C@H]5[C@H](C)/C(=C6\OC(=O)C(C)=C6OC)O[C@]5(O3)[C@@H]1CCN42`, the MIC in assay [1] was 10 ng.

On to `CC[C@H](O)C[C@@]12[C@@H]3C[C@H]4[C@H]5[C@H](C)[C@@H]([C@@H]6OC(=O)C(C)=C6OC)O[C@]5(O3)[C@@H]1CCN42`, for which, in assay [1], the MIC turned out to be 100 ng.

In assay [1], `CC[C@H](O)C[C@@]12[C@@H]3C[C@H]4[C@H]5[C@H](C)[C@@H]([C@H]6OC(=O)C(C)=C6OC)O[C@]5(O3)[C@@H]1CCN42` displayed an MIC of 50 ng.

With `C[C@@H]1[C@H](O)[C@@H](C)/C=C/C=C/C=C/C=C/C=C/C=C/C=C/[C@H](O[C@@H]2O[C@H](C)[C@@H](O)[C@H](N)[C@@H]2O)C[C@@H]2O[C@](O)(C[C@@H](O)C[C@@H](O)[C@H](O)CC[C@@H](O)C[C@@H](O)CC(=O)O[C@H]1C)C[C@H](O)[C@H]2C(=O)O` [AMPHOTERICIN B], the MIC in the assay on Cryptococcus neoformans was 3.9 µg/mL (≈ 4.22 µM); in the assay on Candida albicans, 15.6 µg/mL (≈ 16.9 µM).

With `COc1cc(-c2cc3c(O)cccc3o2)c(C)c(O)c1C` [STEMOFURAN E], the MIC with Cryptococcus neoformans was determined as 7.8 µg/mL (≈ 27.4 µM); against Escherichia coli it was 62.5 µg/mL (≈ 220 µM); in the assay on Staphylococcus aureus [2], 15.6 µg/mL (≈ 54.9 µM); against Staphylococcus aureus [3], 62.5 µg/mL (≈ 220 µM); against Klebsiella pneumoniae, 62.5 µg/mL (≈ 220 µM); against Candida albicans it was 31.3 µg/mL (≈ 110 µM).

Turning to `COc1cc(-c2cc3c(O)cccc3o2)c(C)c(OC)c1C` [STEMOFURAN J], the MIC in the assay with Cryptococcus neoformans came to 7.8 µg/mL (≈ 26.1 µM); in the assay with Escherichia coli, 62.5 µg/mL (≈ 209 µM); against Streptococcus pyogenes it was 62.5 µg/mL (≈ 209 µM); with Staphylococcus aureus [2], 15.6 µg/mL (≈ 52.3 µM); in the assay on Staphylococcus aureus [3] it was 62.5 µg/mL (≈ 209 µM); against Klebsiella pneumoniae, 62.5 µg/mL (≈ 209 µM). Moreover, the MIC against Candida albicans turned out to be 31.3 µg/mL (≈ 105 µM).

For the compound `COc1cc(O)c(C)c(-c2cc3c(O)cc(OC)cc3o2)c1` [STEMOFURAN M], the MIC in the assay on Cryptococcus neoformans turned out to be 31.3 µg/mL (≈ 104 µM); in the assay with Escherichia coli, 125 µg/mL (≈ 416 µM); in the assay on Streptococcus pyogenes it was 62.5 µg/mL (≈ 208 µM); against Staphylococcus aureus [2], 31.3 µg/mL (≈ 104 µM); against Staphylococcus aureus [3], 31.3 µg/mL (≈ 104 µM); in the assay with Klebsiella pneumoniae, 62.5 µg/mL (≈ 208 µM). For the same compound, the MIC in the assay on Candida albicans was 31.3 µg/mL (≈ 104 µM).

With `COc1cc(OC)c(C)c(-c2cc3c(O)cc(OC)cc3o2)c1` [STEMOFURAN P], the MIC in the assay with Cryptococcus neoformans was determined as 7.8 µg/mL (≈ 24.8 µM); against Escherichia coli, 62.5 µg/mL (≈ 199 µM); with Staphylococcus aureus [2], 62.5 µg/mL (≈ 199 µM); against Staphylococcus aureus [3] it was 31.3 µg/mL (≈ 99.6 µM); in the assay with Klebsiella pneumoniae, 125 µg/mL (≈ 398 µM); in the assay with Candida albicans, 15.6 µg/mL (≈ 49.6 µM).

In the case of GENTAMICIN, the MIC with Escherichia coli turned out to be 11.3 µg/mL; with Streptococcus pyogenes, 5.6 µg/mL; with Staphylococcus aureus [2], 45 µg/mL; in the assay with Staphylococcus aureus [3], 22.5 µg/mL; with Klebsiella pneumoniae, 11.3 µg/mL.

These data come from ChEMBL document CHEMBL1806392, “Phytochemical studies on Stemona aphylla: isolation of a new stemofoline alkaloid and six new stemofurans” (2011).
